Data reported in ChEMBL document CHEMBL2380272, “Biological evaluation of bisbenzaldehydes against four Mycobacterium species” (Eur J Med Chem, 2013).
Converted amounts (≈) assume the structure as drawn.

Columns and labels:
[1] = system: Mycobacterium tuberculosis; assay: Antimycobacterial activity against multidrug-resistant Mycobacterium tuberculosis LAM-1 clinical isolate assessed as growth inhibition after 6 days by BACTEC 460-TB method; format: functional; settings: LAM-1, 144 h
Procedure, shortened: (§1)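 BACTEC 460-TB radiometric assay measuring 14CO2 from 14C-palmitic acid. The MDR LAM-1 isolate was precultured to growth index 300, then inoculated into a fresh vial with compound dilutions made in 7H9 + 10% OADC. Final concentrations were 0.4–1.2 µM. GI was read daily. MIC90 and MIC99 came from comparison with untreated controls diluted 10- and 100-fold. A 0.1 µg/mL isoniazid culture served as the resistance control.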

[2] = system: Mycobacterium tuberculosis; assay: Antimycobacterial activity against multidrug-resistant Mycobacterium tuberculosis LAM-1 clinical isolate assessed as growth inhibition at 1 to 1.2 uM after 6 days by BACTEC 460-TB method relative to 10 to 100 times diluted untreated control; format: functional; procedure, shortened: as §1

Row | SMILES | MIC90 [1] | growth inhibition (GI) [2]
1 | O=Cc1ccc(OCCCCCCCCCOc2ccc(C=O)cc2)cc1 | 0.6 µM (≈ 0.221 µg/mL) | 
2 | O=Cc1ccc(OCCCCCCCCCCOc2ccc(C=O)cc2)cc1 | 0.6 µM (≈ 0.229 µg/mL) | 
3 | O=Cc1ccc(OCCCCCCCCCCCOc2ccc(C=O)cc2)cc1 | 0.6 µM (≈ 0.238 µg/mL) | 99%
4 | O=Cc1ccc(OCCCCCCCCCCCCOc2ccc(C=O)cc2)cc1 | 0.4 µM (≈ 0.164 µg/mL) | 99%
